Results reported in ChEMBL document CHEMBL4840303, “Design, synthesis, biological evaluation and pharmacophore model analysis of novel tetrahydropyrrolo[3,4-c]pyrazol derivatives as potential TRKs inhibitors” (Eur J Med Chem, 2021).

Legend:
[1] = biological target: High affinity nerve growth factor receptor (Homo sapiens, UniProt P04629); experiment: Inhibition of recombinant His-tagged human TRKA expressed in baculovirus expression system at 1 uM measured by select screen assay relative to control
Chain of High affinity nerve growth factor receptor (P04629 33-796 limits assumed): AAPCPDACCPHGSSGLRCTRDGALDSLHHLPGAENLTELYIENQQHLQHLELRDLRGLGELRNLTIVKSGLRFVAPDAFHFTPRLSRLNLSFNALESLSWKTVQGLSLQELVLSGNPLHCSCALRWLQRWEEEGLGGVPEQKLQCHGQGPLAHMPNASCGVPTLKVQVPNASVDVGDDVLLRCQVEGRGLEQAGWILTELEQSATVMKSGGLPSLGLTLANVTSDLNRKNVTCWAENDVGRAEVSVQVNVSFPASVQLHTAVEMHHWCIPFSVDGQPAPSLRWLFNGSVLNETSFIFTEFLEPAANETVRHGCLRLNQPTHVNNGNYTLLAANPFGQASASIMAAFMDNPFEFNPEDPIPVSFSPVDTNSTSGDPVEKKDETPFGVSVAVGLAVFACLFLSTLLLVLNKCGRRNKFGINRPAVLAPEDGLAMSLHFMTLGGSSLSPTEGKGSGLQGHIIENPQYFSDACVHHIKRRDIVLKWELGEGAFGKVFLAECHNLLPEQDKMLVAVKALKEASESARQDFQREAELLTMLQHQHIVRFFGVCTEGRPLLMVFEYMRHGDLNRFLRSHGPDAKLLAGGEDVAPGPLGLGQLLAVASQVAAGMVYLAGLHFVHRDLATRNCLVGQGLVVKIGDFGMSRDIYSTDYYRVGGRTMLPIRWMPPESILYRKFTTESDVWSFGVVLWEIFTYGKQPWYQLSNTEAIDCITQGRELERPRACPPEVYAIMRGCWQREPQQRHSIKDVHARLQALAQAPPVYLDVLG
Procedure, shortened: (§1)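 Single-concentration profiling at 1.0 µM in a 28-kinase SelectScreen panel; percent inhibition reported.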

CYP1A2 = CYP1A2 (Homo sapiens, UniProt P05177); experiment: Inhibition of CYP1A2 in human liver microsomes at 10 uM preincubated for 10 mins followed by addition of NADPH and measured after 15 mins by LC-MS/MS analysis; format: ADME; details: time 25 min
Chain of CYP1A2 (P05177 whole entry): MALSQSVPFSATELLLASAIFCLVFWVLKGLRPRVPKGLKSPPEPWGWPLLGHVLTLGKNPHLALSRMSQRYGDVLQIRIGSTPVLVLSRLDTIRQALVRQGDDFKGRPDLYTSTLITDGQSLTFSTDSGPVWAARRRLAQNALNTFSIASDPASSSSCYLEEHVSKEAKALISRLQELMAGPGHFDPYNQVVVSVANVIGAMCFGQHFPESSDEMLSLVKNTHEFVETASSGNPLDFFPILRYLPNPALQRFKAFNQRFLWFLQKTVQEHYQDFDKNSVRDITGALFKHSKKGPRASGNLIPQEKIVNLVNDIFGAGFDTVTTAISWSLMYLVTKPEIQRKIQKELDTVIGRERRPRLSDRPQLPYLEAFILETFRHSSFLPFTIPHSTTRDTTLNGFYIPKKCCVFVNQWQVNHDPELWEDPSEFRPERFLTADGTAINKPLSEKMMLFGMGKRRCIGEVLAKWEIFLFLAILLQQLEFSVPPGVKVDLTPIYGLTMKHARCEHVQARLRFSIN
Procedure, shortened: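 Pooled human liver microsomes (0.253 mg/mL) with test compound at 10 µM and probe substrates: phenacetin (CYP1A2), diclofenac (CYP2C9), S-mephenytoin (CYP2C19), dextromethorphan (CYP2D6), midazolam (CYP3A4). 10 min preincubation at 37 °C, NADPH-regenerating system added, 15 min at 37 °C. Stopped with cold acetonitrile containing tolbutamide/labetalol internal standards, centrifuged, supernatant read by LC-MS/MS; % inhibition.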

[2] = Half life in Sprague dawley rat at 3 mg/kg, po; format: ADME, organism-based; details: in vivo
Procedure, shortened: (§2)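 Blood was collected into heparin tubes at specified time points and centrifuged at once (4 °C, 4000 rpm, 20 min). Plasma levels were quantified by LC-MS/MS. Parameters came from noncompartmental analysis.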

KM12 [3] = experiment: Cell cycle arrest in human KM12 cells assessed as accumulation of cells at G2 phase at 1000 nM measured after 48 hrs by AnnexinV-FITC/PI staining based flowcytometry method relative to control; format: functional
KM12 [4] = experiment: Cell cycle arrest in human KM12 cells assessed as accumulation of cells at S phase at 500 nM measured after 48 hrs by AnnexinV-FITC/PI staining based flowcytometry method relative to control; format: functional
KM12 [5] = experiment: Cell cycle arrest in human KM12 cells assessed as accumulation of cells at greater G1 phase at 1000 nM measured after 48 hrs by AnnexinV-FITC/PI staining based flowcytometry method relative to control; format: functional
[6] = biological target: Tyrosine-protein kinase BTK (Homo sapiens) (UniProt Q06187); experiment: Inhibition of recombinant His-tagged full length human BTK expressed in baculovirus expression system at 1 uM measured by select screen assay relative to control; procedure, shortened: as §1
Chain of Tyrosine-protein kinase BTK (Homo sapiens) (Q06187 whole entry): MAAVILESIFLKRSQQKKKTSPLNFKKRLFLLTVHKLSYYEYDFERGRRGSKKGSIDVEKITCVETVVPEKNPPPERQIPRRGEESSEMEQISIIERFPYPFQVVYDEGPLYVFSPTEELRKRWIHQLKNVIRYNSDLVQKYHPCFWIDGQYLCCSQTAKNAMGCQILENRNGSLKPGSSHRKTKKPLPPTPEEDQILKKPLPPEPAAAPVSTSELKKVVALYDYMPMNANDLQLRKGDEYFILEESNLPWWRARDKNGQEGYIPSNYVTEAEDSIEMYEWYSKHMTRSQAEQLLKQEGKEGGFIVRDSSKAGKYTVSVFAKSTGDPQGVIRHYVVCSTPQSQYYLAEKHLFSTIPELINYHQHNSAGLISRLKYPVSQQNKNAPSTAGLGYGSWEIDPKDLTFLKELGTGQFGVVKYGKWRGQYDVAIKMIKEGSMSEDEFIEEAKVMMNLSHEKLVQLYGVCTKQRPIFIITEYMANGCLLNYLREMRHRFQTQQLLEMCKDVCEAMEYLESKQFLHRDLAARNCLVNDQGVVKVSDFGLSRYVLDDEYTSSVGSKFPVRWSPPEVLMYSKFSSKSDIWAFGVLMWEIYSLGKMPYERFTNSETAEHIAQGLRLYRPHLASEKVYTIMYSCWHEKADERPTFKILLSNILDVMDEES

KM12 [7] = experiment: Induction of apoptosis in human KM12 cells assessed as late apoptotic cells at 125 nM measured after 48 hrs by AnnexinV-FITC/PI staining based flowcytometry assay relative to control; format: functional
Procedure, shortened: (§3)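 They were detached with trypsin, washed twice in PBS, and 10^5 cells were suspended in Annexin V binding buffer. Cells were stained with FITC-Annexin V and PI for 10 min at room temperature in the dark, diluted with PBS and analysed by flow cytometry.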

KM12 [8] = experiment: Induction of apoptosis in human KM12 cells assessed as necrotic cells at 250 nM measured after 48 hrs by AnnexinV-FITC/PI staining based flowcytometry assay relative to control; format: functional
Procedure, shortened: (§4)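 10^5 cells in Annexin V binding buffer stained with FITC-Annexin V and PI for 10 min at room temperature in the dark, diluted with PBS and analysed by flow cytometry (FITC 494/518 nm, PI 535/617 nm).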

KM12 [9] = experiment: Induction of apoptosis in human KM12 cells assessed as late apoptotic cells at 250 nM measured after 48 hrs by AnnexinV-FITC/PI staining based flowcytometry assay relative to control; format: functional; procedure, shortened: as §3
[10] = AUC (last) in Sprague dawley rat at 1 mg/kg, iv; format: ADME, organism-based; set-up: time 0 - last, route intravenous, dose 1 mg/kg; details: in vivo; procedure, shortened: as §2
[11] = biological target: Protein kinase C alpha type (Homo sapiens) (UniProt P17252); experiment: Inhibition of recombinant GST-tagged human full length PRKCA expressed in insect expression system at 1 uM measured by select screen assay relative to control; procedure, shortened: as §1
[12] = biological target: Serine/threonine-protein kinase B-raf (Homo sapiens) (UniProt P15056); experiment: Inhibition of recombinant GST-tagged human full length BRAF expressed in baculovirus expression system at 1 uM measured by select screen assay relative to control; procedure, shortened: as §1
Chain of Serine/threonine-protein kinase B-raf (Homo sapiens) (P15056 whole entry): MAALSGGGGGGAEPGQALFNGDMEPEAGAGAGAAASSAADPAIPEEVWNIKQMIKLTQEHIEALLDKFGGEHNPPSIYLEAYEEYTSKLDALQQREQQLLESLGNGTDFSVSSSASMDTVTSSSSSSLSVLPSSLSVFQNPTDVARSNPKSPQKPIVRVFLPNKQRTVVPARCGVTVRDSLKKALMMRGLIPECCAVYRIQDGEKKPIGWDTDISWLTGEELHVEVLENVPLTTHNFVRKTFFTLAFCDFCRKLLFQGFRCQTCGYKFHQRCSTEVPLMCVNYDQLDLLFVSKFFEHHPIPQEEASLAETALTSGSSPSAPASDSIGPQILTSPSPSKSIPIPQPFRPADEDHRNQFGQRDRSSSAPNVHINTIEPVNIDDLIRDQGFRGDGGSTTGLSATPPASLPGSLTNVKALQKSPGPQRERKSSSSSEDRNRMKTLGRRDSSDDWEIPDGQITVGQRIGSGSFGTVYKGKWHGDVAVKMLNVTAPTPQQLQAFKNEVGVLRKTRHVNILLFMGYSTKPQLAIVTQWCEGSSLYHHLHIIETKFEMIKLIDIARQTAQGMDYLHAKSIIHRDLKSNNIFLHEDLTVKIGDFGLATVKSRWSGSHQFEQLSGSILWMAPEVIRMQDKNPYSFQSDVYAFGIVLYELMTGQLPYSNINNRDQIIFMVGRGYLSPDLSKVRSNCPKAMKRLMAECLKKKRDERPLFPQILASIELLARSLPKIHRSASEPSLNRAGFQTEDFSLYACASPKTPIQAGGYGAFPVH

KM12 [13] = experiment: Induction of apoptosis in human KM12 cells assessed as viable cells at 62.5 nM measured after 48 hrs by AnnexinV-FITC/PI staining based flowcytometry assay relative to control; format: functional; details: read-out: Activity; procedure, shortened: as §4
KM12 [14] = experiment: Cell cycle arrest in human KM12 cells assessed as accumulation of cells at G1 phase at 1000 nM measured after 48 hrs by AnnexinV-FITC/PI staining based flowcytometry method relative to control; format: functional
KM12 [15] = experiment: Cell cycle arrest in human KM12 cells assessed as accumulation of cells at greater G1 phase at 500 nM measured after 48 hrs by AnnexinV-FITC/PI staining based flowcytometry method relative to control; format: functional
KM12 [16] = experiment: Cell cycle arrest in human KM12 cells assessed as accumulation of cells at S phase at 62.5 nM measured after 48 hrs by AnnexinV-FITC/PI staining based flowcytometry method relative to control; format: functional
[17] = Volume of distribution at steady state in Sprague dawley rat at 1 mg/kg, iv; format: ADME, organism-based; details: in vivo, read-out: Vdss
Procedure, shortened: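 Single intravenous dose of 1 mg/kg to SD rats (n = 3 per group). Blood collected into heparinised tubes at specified times, centrifuged at 4 °C, and quantified by LC-MS/MS. Steady-state volume of distribution obtained by noncompartmental analysis.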

[18] = biological target: Serine/threonine-protein kinase PAK 1 (Homo sapiens) (UniProt Q13153); experiment: Inhibition of recombinant GST-tagged human full length PAK1 expressed in baculovirus expression system at 1 uM measured by select screen assay relative to control; procedure, shortened: as §1
Chain of Serine/threonine-protein kinase PAK 1 (Homo sapiens) (Q13153 whole entry): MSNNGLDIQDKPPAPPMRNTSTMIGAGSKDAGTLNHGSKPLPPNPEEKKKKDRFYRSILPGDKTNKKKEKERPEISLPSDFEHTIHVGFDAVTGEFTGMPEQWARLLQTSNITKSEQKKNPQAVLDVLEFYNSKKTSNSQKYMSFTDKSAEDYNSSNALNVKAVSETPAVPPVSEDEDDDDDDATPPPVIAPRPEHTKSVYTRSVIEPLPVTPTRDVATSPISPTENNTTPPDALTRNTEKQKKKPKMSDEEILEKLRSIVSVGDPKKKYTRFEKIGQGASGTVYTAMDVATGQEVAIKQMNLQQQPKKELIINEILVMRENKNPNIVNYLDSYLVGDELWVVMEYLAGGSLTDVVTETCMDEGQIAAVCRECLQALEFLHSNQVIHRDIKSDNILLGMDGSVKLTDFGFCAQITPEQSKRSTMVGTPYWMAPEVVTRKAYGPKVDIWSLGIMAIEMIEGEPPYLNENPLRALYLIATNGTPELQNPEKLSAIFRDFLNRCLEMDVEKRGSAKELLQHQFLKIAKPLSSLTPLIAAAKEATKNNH

[19] = Stability in human liver microsomes assessed as compound remaining at 100 uM measured after 60 mins by LC-MS/MS analysis; format: ADME, Microsome; details: 1 h
Procedure, shortened: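 Human liver microsomes diluted to 0.59 mg/mL working solution in 100 mM potassium phosphate, prewarmed 10 min at 37 °C; compound added from a 100 µM working solution. NADPH (in 10 mM MgCl2) added to one plate, buffer instead in no-cofactor control. Incubated at 37 °C, quenched at 5, 15, 30, 45, 60 min, centrifuged, analysed by LC-MS/MS.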

[20] = Tmax in Sprague dawley rat at 3 mg/kg, po; format: ADME, organism-based; details: in vivo
Procedure, shortened: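 Male/female status not given; SD rats (n = 3 per group) dosed orally at 3 mg/kg as a single dose. Blood taken into heparin tubes at set time points and centrifuged at 4 °C. Plasma levels quantified by LC-MS/MS; noncompartmental parameters fitted.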

[21] = biological target: Fibroblast growth factor receptor 1 (Homo sapiens) (UniProt P11362); experiment: Inhibition of recombinant His-tagged human FGFR1 expressed in baculovirus expression system at 1 uM measured by select screen assay relative to control; procedure, shortened: as §1
Chain of Fibroblast growth factor receptor 1 (Homo sapiens) (P11362 22-822 limits assumed): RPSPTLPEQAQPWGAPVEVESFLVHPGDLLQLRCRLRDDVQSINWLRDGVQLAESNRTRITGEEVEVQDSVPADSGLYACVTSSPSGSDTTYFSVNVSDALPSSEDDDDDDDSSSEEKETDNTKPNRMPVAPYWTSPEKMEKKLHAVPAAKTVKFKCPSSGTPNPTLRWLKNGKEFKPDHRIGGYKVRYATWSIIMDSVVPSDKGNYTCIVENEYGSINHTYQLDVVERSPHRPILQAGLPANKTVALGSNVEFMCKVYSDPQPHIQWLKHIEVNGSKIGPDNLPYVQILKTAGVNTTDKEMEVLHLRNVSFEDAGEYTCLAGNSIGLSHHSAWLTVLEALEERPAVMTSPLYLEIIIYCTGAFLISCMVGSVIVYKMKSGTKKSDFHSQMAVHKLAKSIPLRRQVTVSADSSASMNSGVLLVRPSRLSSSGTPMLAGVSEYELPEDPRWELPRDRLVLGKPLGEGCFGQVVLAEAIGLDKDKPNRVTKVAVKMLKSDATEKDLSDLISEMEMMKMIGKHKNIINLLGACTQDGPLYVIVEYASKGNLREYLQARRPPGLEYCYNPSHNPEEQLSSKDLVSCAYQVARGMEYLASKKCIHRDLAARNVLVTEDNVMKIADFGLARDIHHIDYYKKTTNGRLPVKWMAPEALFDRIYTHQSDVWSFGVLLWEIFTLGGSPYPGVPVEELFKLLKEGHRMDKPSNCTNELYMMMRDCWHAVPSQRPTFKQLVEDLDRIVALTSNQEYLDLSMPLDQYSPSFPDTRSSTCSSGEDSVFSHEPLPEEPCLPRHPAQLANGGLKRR

KM12 [22] = experiment: Induction of apoptosis in human KM12 cells assessed as early apoptotic cells at 125 nM measured after 48 hrs by AnnexinV-FITC/PI staining based flowcytometry assay relative to control; format: functional; procedure, shortened: as §3
KM12 [23] = experiment: Cell cycle arrest in human KM12 cells assessed as accumulation of cells at G2 phase at 125 nM measured after 48 hrs by AnnexinV-FITC/PI staining based flowcytometry method relative to control; format: functional
KM12 [24] = experiment: Cell cycle arrest in human KM12 cells assessed as accumulation of cells at greater G1 phase at 250 nM measured after 48 hrs by AnnexinV-FITC/PI staining based flowcytometry method relative to control; format: functional

Structure (SMILES): CN1CCN(c2ccc(C(=O)Nc3n[nH]c4c3CN(Cc3cc(F)cc(F)c3)C4(C)C)cc2)CC1
- inhibition [1]: 102%
- inhibition at 0.25 h, 10 µM (CYP1A2): 12.9%
- half-life [2]: 1.89 h
- Activity (KM12 [3]): 8.92%
- Activity (KM12 [4]): 6.56%
- Activity (KM12 [5]): 1.59%
- inhibition [6]: 35%
- Activity (KM12 [7]): 18.23%
- Activity (KM12 [8]): 0.04%
- Activity (KM12 [9]): 36.84%
- AUC(0-t) [10]: 2030 ng·h/mL
- inhibition [11]: 3%
- inhibition [12]: 3%
- viability at 0.0625 µM (KM12 [13]): 70.5%
- Activity (KM12 [14]): 72.8%
- Activity (KM12 [15]): 1.57%
- Activity (KM12 [16]): 35.6%
- Vd [17]: 0.892 L/kg
- inhibition [18]: 3%
- Stability [19]: 90.9%
- Tmax [20]: 1.67 h
- inhibition [21]: 60%
- Activity (KM12 [22]): 18.15%
- Activity (KM12 [23]): 11.5%
- Activity (KM12 [24]): 1.26%
